Source: PubChem BioAssay
Rows were chosen to be rich in hits. Some 1.8% of all compounds tested hit in one or more screens of this group.
Platelet DG rel: platelet dense granule release activity. inhibition, %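 (compounds screened at 7.5 µM in platelet-rich plasma)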. hit rate 0.22% among 300,000. human platelet-rich plasma, SFLLRN dense granule ATP release, luminescence. AID 1663;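 active means mean replicate score, as percent of positive control, at or above 50; inconclusive means mean below 50 but at least one replicate at or above 50; inactive means mean and every replicate below 50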
Runt-SMMHC FRET: Runt domain-CBFb-SMMHC interaction inhibition. Cerulean-Runt/Venus-CBFb-SMMHC FRET ratio 530/480, 1 h. inhibition, % at 20 µM. hit rate 0.74% among 220,000. AID 1434;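 active means mean inhibition across duplicate retests at 20 µM reaching about 50%, limit read from the data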;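 further: inhibitors lower the FRET ratio by blocking Runt binding to CBFb-SMMHC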
Target sequence (Q01196 whole entry, looked up, the tested form may be a part): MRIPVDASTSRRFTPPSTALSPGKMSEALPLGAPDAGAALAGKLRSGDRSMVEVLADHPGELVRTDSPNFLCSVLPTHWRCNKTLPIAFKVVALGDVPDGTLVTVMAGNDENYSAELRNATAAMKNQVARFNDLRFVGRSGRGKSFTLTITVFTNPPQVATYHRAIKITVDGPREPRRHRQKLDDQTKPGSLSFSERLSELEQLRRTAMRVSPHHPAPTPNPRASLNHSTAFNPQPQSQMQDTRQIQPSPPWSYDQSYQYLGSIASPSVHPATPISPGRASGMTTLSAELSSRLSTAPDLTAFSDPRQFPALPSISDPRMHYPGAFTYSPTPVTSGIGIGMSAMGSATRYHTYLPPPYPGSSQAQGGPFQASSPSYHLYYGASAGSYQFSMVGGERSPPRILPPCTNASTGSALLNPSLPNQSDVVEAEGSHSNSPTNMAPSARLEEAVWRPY
Target sequence (Q13951 whole entry, looked up, the tested form may be a part): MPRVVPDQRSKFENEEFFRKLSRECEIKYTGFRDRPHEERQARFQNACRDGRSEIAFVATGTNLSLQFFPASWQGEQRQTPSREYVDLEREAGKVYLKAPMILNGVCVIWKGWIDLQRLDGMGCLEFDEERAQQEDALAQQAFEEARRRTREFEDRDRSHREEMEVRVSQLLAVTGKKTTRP
Runt-CBFb FRET: inhibitors of human RUNX1 Runt domain binding to CBFb; Cerulean-Runt/Venus-CBFb FRET ratio 530/480, 1 h; inhibition, % at 20 µM; hit rate 0.46% among 220,000; AID 1496;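 active means inhibition over about 50% at 20 µM in the single-dose screen, limit read from the data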
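Assay system: Cerulean-tagged RUNX1 Runt domain (FRET donor) fusion protein / Amount: 100 nM each of Venus-CBFb and Cerulean-Runt domain / Medium: Tris buffer pH 7.5 with salts and BSA / Also added: Venus-CBFb 100 nM / Schedule: 1 h complex formation plus 1 h compound treatment, room temperature / Signal: FRET fluorescence / Read-out: loss of energy transfer signal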
Rce1 inhib: blocks yeast Ras-converting enzyme. yeast membranes, quenched prenylated peptide cleavage fluorescence. calls only. hit rate 0.27% among 290,000;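 active means fall in fluorescence gain of 50% or more versus controls, with final raw signal at or below 3038400; inconclusive means same 50% fall but final raw signal above 3038400; inactive means fall in fluorescence gain under 50%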
RanGTP-Impb inh: inhibitors of RanGTP-importin-beta interaction, primary screen, biochemical, FRET, CFP-Ran, YFP-importin-beta, homogeneous. cell-free CFP-Ran/YFP-importin-beta FRET ratio. inhibition, % (concentration not given with the values). hit rate 1.1% among 300,000. AID 2216;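 active means more than half of the replicate wells show a fall in the fluorescence ratio signal beyond about 16%, limit read from the data, passing the limit was not always enough; inconclusive means exactly half of the replicate wells pass the set limit; inactive means fewer than half of replicates pass the limit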
Numbers stand for hits; i = inactive; ? = inconclusive; nt = no result shown; + = active, no number.

SMILES	Platelet DG rel	Runt-SMMHC FRET	Runt-CBFb FRET	Rce1 inhib	RanGTP-Impb inh
CCC1OC23CCCCC2C(C#N)(C(=N)O3)C1(C#N)C#N (stereo not given)	i	i	i	i	27.1
COCCCNC(=O)Cc1c(C)c2c(cc(C)c3c(C(C)(C)C)coc32)oc1=O	i	nt	nt	i	i
Nc1cccc(-n2cccc2)c1	i	i	i	i	i
COc1ccc(OCC(=O)NS(=O)(=O)c2ccc(Cl)cc2)cc1	i	nt	nt	+	i
CCCN(CCC)c1ccc(/C=C/c2ccc3cc(OCC)ccc3n2)cc1	i	i	i	i	21
O=C1c2ccccc2C(=O)C1c1ccnc2ccccc12	i	i	i	i	i
CCCCNC(=O)C1c2ccccc2Oc2ccccc21	i	i	i	i	22.5
Nc1c(C(=O)NCC2CCCO2)c2nc3ccccc3nc2n1-c1ccccc1 (stereo not given)	i	i	82.8	i	77.6
COc1ccccc1-n1c(N)c(C(=O)NCC2CCCO2)c2nc3ccccc3nc21 (stereo not given)	i	i	i	i	57.3
S=c1nc[nH]c2c1cnn2-c1ccccc1	i	i	i	+	i
Cc1cc(C)c(C)c(S(=O)(=O)N2CCCCC2C(=O)O)c1C (stereo not given)	i	i	i	i	i
COc1ccc(CC(=O)N2CCN(c3ccc(C4=NNC(=O)CC4C)cc3)CC2)cc1 (stereo not given)	67	i	nt	i	i
CN(C)c1cc(=O)n2c(n1)SCCC2	i	i	nt	i	72
CCOCCCn1c(=NC(=O)c2cccnc2)c(C(=O)OCC)cc2c(=O)n3ccccc3nc21	i	i	65	i	119
COc1ccc(NC(=S)NC(=O)C2CCC2)cc1	i	nt	nt	nt	i
Cc1ccc(/C=C2\Oc3c(ccc(O)c3CN3CCN(CCO)CC3)C2=O)cc1	i	90	i	i	35
CC1(C(=O)N(CC(=O)NC2CCCC2)Cc2ccccc2)CC(=O)N=C2C=CC=CN21 (stereo not given)	i	nt	nt	+	i
COc1cc2c(cc1OC)-c1cc(Nc3cccc(F)c3)nc(=O)n1CC2	71	nt	nt	i	i
COC(=O)c1ccc2nc(Nc3nc4c(F)cc(F)cc4s3)sc2c1	i	i	i	i	71.5
Cc1oc2nc(SCC(=O)N3CCCCC3)nc(N)c2c1C	i	i	i	i	i
COC(=O)Cn1c2ccc(C)cc2c2nc3ccccc3nc21	i	nt	nt	i	20
CN(CC(=O)Nc1cccc(F)c1)C(=O)c1cccnc1Sc1ccccc1Cl	nt	nt	nt	i	?
CCC(=O)NC(Nc1c(C)n(C)n(-c2ccccc2)c1=O)C(Cl)(Cl)Cl (stereo not given)	i	i	i	i	i
O=C1NC2(CCCCCC2)C(=O)N1Cc1ccccc1F	i	nt	nt	i	i
O=[N+]([O-])c1ccc(/C=C/c2ccc3ccccc3n2)cc1	i	i	i	nt	i
SMILES	Platelet DG rel	Runt-SMMHC FRET	Runt-CBFb FRET	Rce1 inhib	RanGTP-Impb inh
O=C(Cc1nc2ccccc2s1)c1ccc(O)cc1O	i	114	i	i	i
CCN1C(=O)CC(C(=O)OC)=C1C	i	i	i	i	i
CCCCNC(=O)CN1C(=O)c2cccc(N)c2C1=O	i	92.8	i	i	i
CCCCNC(=O)Nc1ccc(Br)cn1	53	i	i	i	i
CC(C)C(=O)NC(=S)Nc1sc2c(c1C(N)=O)CCCC2	i	i	i	i	i
O=c1c2ccccc2c2ccccc2c(=O)n1Cc1cccnc1	i	i	i	i	i
C=CCN(c1ccccc1Cl)S(=O)(=O)c1cccc(C(=O)NCCc2ccc(OC)cc2)c1	i	i	i	i	i
O=C(O)CC(c1cccc([N+](=O)[O-])c1)N1Cc2ccccc2C1=O (stereo not given)	i	i	i	nt	i
CCOC(=O)C1=C(C)N(c2ccccc2)C(=O)/C1=C\c1ccco1	i	i	i	i	?
O=C1CCN(N=Nc2cccc(Cl)c2)N1	53	i	i	i	i
CN=Cc1nc(-c2ccccc2)oc1O	i	i	i	i	i
COc1ccccc1NC(=O)Nc1ccc(C(=O)N2CCCCC2)cc1	92.2	i	i	i	i
O=C(NCC1CCCO1)c1ccccc1 (stereo not given)	i	i	i	i	i
CC1CCCC(N2CCN(C(=O)c3ccccc3F)CC2)C1 (stereo not given)	i	nt	nt	i	i
CN1CCc2c(sc(NC(=O)Cc3ccccc3)c2C(N)=O)C1	i	nt	nt	i	134
CCN(CC)CCN(Cc1cc2cc3c(cc2[nH]c1=O)OCO3)C(=S)NCc1ccco1	i	i	i	+	i
Cc1ccc(C)c(S(=O)(=O)c2c(N)n(/N=C/c3ccco3)c3nc4ccccc4nc23)c1	i	67	i	i	i
O=C(O)CSCC(=O)N1N=C2/C(=C/c3ccccc3)CCCC2C1c1ccccc1 (stereo not given)	i	nt	nt	nt	i
COc1ccc(NC(=O)COc2cccc3c2CCN(Cc2cccnc2)C3=O)c(OC)c1	i	nt	nt	i	i
Cc1ccc(C)n1-c1nccc(-c2ccco2)n1	i	86	i	i	i
CC(C)CCN1CCN(Cc2ccc(Oc3ncccn3)cc2)CC1CCO (stereo not given)	i	i	i	i	?
Clc1nc(Nc2ccc(N3CCOCC3)cc2)c2ccccc2n1	i	i	i	i	i
Brc1ccc(-c2nc(N/N=C/c3cccnc3)c3ccccc3n2)cc1	72	i	i	i	i
COc1ccc(/C=N/Nc2cc(C)nc3ccc(OC)cc23)c(OC)c1	i	nt	nt	i	20
CCc1cc2c(C)cc(=O)oc2cc1OC(=O)C1CCCN1C(=O)OC(C)(C)C (stereo not given)	i	75	i	i	i
SMILES	Platelet DG rel	Runt-SMMHC FRET	Runt-CBFb FRET	Rce1 inhib	RanGTP-Impb inh
Cc1c(Cl)c([N+](=O)[O-])nn1CC(=O)N1CCCc2ccccc21	i	i	i	+	i
O=C(COc1ccc(S(=O)(=O)N2CCCC2)cc1Cl)NCc1cccnc1	i	nt	nt	i	i
N#Cc1c(=O)c2nc(NCCCO)ncc2n2c(=O)c3ccccc3[nH]c12	i	i	i	i	i
N#CC(C(=O)NC1CCCCC1)c1nc2ccccc2nc1N1CCOCC1 (stereo not given)	nt	i	i	nt	nt
CCN1CCN(C(=O)c2ccccc2NS(=O)(=O)c2ccc(Cl)cc2)CC1	i	i	i	i	i
C/C(=N/NC(=O)CNC(=O)/C=C/c1ccco1)c1ccc(Cl)cc1	i	i	i	i	i
CC(C)(C)NS(=O)(=O)c1ccc(CCC(=O)N2CCOCC2)cc1	i	i	i	i	35
